From PubChem BioAssay
MBD2 DNA inh: inhibitors of human MBD2 binding to methylated oligonucleotide. Q9UBB5. TR-FRET. inhibition, % at 4.4 µM. actives 0.31% (n = 370,000). AID 686964; in the data active = inhibition above about 13%
NSD2 inh: NSD2 (human) methyltransferase inhibition; O96028; NSD2 peptide methylation, AlphaScreen, 120 min; inhibition, % at 12.5 µM; actives 0.54% (n = 310,000); AID 743445; in the data active = inhibition above about 50%
UHRF1 MBD2 ctr: human UHRF1 methylated DNA binding inhibitors | UHRF1 binding to methylated oligo, TR-FRET | inhibition, % at 4.4 µM | actives 0.75% (n = 370,000); in the data active = inhibition above about 21%;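 note: UHRF1 SRA domain binding a hemimethylated CpG hairpin DNA probe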
LEDGF integ inh: blocks HIV-1 LEDGF/p75-dependent DNA integration. actives 0.64% (n = 370,000). TR-FRET IN-LEDGF/p75 DNA integration, Eu/Cy5. inhibition, % at 3.7 µM;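 active = inhibition above the screen-wide mean plus 3 SD, cut at about 13% in these data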;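 note: signal is the Cy5 over europium emission ratio at 671 and 618 nm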
Casp6 inh: blocks human caspase-6 cleavage activity. purified caspase-6, Z-VEID-R110 cleavage fluorescence. inhibition, % at 12.5 µM. actives 0.53% (n = 350,000). AID 686996;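 active = mean inhibition across replicates at least about 35%, with every replicate also reaching that limit, limit read from the data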
TDP2 inh: blocks human TDP2 phosphodiesterase activity; O95551; recombinant TDP2, T5PNP hydrolysis, p-nitrophenol absorbance 415 nm; inhibition, % at 12.8 µM; actives 0.34% (n = 370,000);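 active = inhibition above the mean of all tested compounds plus 3 SD, set per campaign, cut at about 25% in these data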
Target sequence (O95551 whole entry, looked up): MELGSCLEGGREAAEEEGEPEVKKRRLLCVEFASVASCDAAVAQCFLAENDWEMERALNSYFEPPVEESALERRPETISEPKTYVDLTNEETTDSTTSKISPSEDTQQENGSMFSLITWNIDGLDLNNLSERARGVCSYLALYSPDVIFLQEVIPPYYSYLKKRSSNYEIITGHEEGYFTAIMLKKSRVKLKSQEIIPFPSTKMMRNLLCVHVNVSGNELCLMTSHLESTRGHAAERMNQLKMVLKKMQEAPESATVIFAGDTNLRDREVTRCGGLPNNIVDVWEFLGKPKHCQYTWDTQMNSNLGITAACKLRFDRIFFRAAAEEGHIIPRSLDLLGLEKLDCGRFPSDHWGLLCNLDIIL
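Evaluation: % inhibition relative to enzyme-containing and enzyme-free wells. Material: recombinant human TDP2. Benchmarks: enzyme-free and DMSO wells. Timing: enzyme reaction with compound for 2 h at 37 °C. Compound dosing: 12.8 µM only. Measured by: p-Nitrophenol epi absorbance. Reagent: T5PNP substrate at 5 mM, a TopII-DNA adduct mimic. Replication: single well per compound.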
A number is an active result; – = inactive; · = not tested or not shown. Rows were chosen to be rich in hits. Some 1.9% of all compounds tested hit in one or more screens of this group.

SMILES	MBD2 DNA inh	NSD2 inh	UHRF1 MBD2 ctr	LEDGF integ inh	Casp6 inh	TDP2 inh
Cc1ccc(CNc2ccc(N3CCOCC3)cc2)s1	–	–	–	–	·	–
CC=Cc1ccc2n(c1=O)C[C@@H]1[C@@H](CO)[C@H](C(=O)NCCCN(C)C)[C@H]2N1C(=O)c1ccccc1F (mixture of isomers)	·	·	·	·	–	·
CC1(C)Cc2c(sc(NC(=O)c3ccco3)c2C(=O)O)CO1	–	·	–	–	37	–
O=[N+]([O-])c1ccc(N2CCCC2)cc1N1CCCC1	–	53.4	–	–	·	–
CN1CCC(CO)(Cc2ccccc2)CC1	–	–	22.0	–	–	–
C1=CC2c3ccccc3NC(c3ccncc3)C2C1 (stereo not drawn)	–	–	–	–	·	–
C[C@H]1CCCCO[C@H](CN(C)S(=O)(=O)c2ccccc2)[C@@H](C)CN([C@@H](C)CO)C(=O)c2cc(NS(=O)(=O)c3ccc(Cl)cc3)ccc2O1	·	·	·	·	–	·
C[C@H](CO)N1C[C@H](C)[C@H](CN(C)S(=O)(=O)c2ccc(F)cc2)Oc2ncc(C#CCN(C)C)cc2C1=O	·	·	·	·	–	·
C[C@@H]1CN([C@H](C)CO)C(=O)c2cc(NC(=O)Nc3ccc(F)cc3)ccc2O[C@@H](C)CCCCO[C@@H]1CN(C)S(=O)(=O)c1cccs1	·	·	·	·	–	·
CCCC/C=C1\CCc2c([nH]c3ccccc23)C1=O	–	–	24	–	–	–
CN1CCN(C(=O)[C@H]2[C@H](CO)[C@H]3Cn4c(ccc(-c5cncnc5)c4=O)[C@H]3N2CC2CC2)CC1	·	·	·	·	–	·
Cc1ccc(C)c(Sc2ccc(S(=O)(=O)Nc3ccc(C(=O)O)cc3)cc2)c1	–	–	–	–	–	–
CCOC(=O)c1sc(NC(=O)Nc2ccccc2F)nc1C	–	–	–	–	·	–
Cc1ccc(CSc2nc3c(c(=O)[nH]2)CCC3)cc1	–	–	58	–	·	–
O=P(O)(c1ccccc1)c1ccccc1O	–	–	–	–	·	–
COc1cc(NCc2ccccc2O)c2ncccc2c1	–	–	–	–	–	–
O=C1[C@H]2[C@@H](c3ccccc3)N[C@]3(CCCN(CC4CCCCC4)C3=O)[C@H]2C(=O)N1Cc1ccccc1	–	·	–	–	41	–
C[C@@H]1CCCCO[C@H](CN(C)Cc2ccc(C(=O)O)cc2)[C@H](C)CN([C@H](C)CO)C(=O)c2cc(NS(=O)(=O)c3cccs3)ccc2O1	·	·	·	·	–	·
CO[C@H]1CN(C)C(=O)c2ccc(NS(=O)(=O)c3ccc(C)cc3)cc2OC[C@H](C)N(C)C[C@@H]1C	·	·	·	·	–	·
Cc1cccc(C)c1NC(=O)c1cc(S(=O)(=O)N2CCC3(CC2)OCCO3)ccc1F	–	–	–	–	65.3	–
CCc1cccc(NC(=O)CCS(=O)(=O)c2ccc(Br)cc2)c1	–	–	–	–	71.5	–
CC(/C=C/c1ccco1)=N\NC(=O)c1cc(Cl)ccc1O	–	–	–	–	52	–
CN(C)CC(=O)Nc1ccc2c(c1)[C@@H]1C[C@H](CC(=O)N3CCN(C)CC3)O[C@@H](CO)[C@@H]1O2	·	·	·	·	–	·
CCc1ccc(CN2CCC(C(=O)Nc3ccc(Oc4ccccc4)nc3)CC2)o1	–	–	43	–	–	–
Cn1cnc([N+](=O)[O-])c1S(=O)(=O)Nc1ccccc1	–	–	–	–	42	–
SMILES	MBD2 DNA inh	NSD2 inh	UHRF1 MBD2 ctr	LEDGF integ inh	Casp6 inh	TDP2 inh
O=C(C1CCCCC1)N1C[C@H]2[C@@H](c3ccccc31)[C@@H](CO)N2Cc1ccccc1Cl	·	·	·	·	–	·
O=C(/C=C/c1ccc(Cl)cc1)N1CCN(CCN2C(=O)c3cccc4cccc(c34)C2=O)CC1	–	–	31	–	–	–
O=C1NC(=S)/C(=C\c2ccc(-c3ccccc3Cl)o2)S1	–	–	–	–	·	–
CC(C)C[C@@H](CN)NC(=O)c1nc[nH]c1C(=O)N[C@@H](C)C(=O)CNC[C@H](CC(C)C)NC(=O)c1nc[nH]c1C(=O)N[C@@H](CC(=O)O)C(=O)O	–	·	–	–	–	–
CCOC(=O)C1=C(COC(=O)c2ccc([N+](=O)[O-])o2)NC(=O)NC1C (stereo not drawn)	–	–	–	–	42.8	–
CCCNC(=O)N[C@H]1C=C[C@H](CC(=O)NC2CCC2)O[C@@H]1CO	·	·	·	·	–	·
CC1CCCC(NC(=O)c2ccc3c(SCC(=O)O)c4c(nc3c2)CCC4)C1C (stereo not drawn)	–	·	–	–	43	–
CO[C@@H]1CN(C)C(=O)c2cc(NC(C)=O)ccc2OC[C@@H](C)N(C(=O)Cc2ccccn2)C[C@@H]1C	·	·	·	·	–	·
CN1CCN(c2ccc(CNC(=O)C3Cc4c(-c5ccc6c(c5)OCO6)ccnc4O3)cc2)CC1 (stereo not drawn)	–	–	–	–	80	–
